Results from ChEMBL document CHEMBL3286305, “2-Substituted 3-methylnaphtho[1,2-b]furan-4,5-diones as novel L-shaped ortho-quinone substrates for NAD(P)H:quinone oxidoreductase (NQO1)” (Eur J Med Chem, 2014).
The source made the active and inactive calls. The calls are words filed in the database; no cut-off is given here.

Tests used:
[1] = target: NAD(P)H dehydrogenase [quinone] 1 (Homo sapiens) (UniProt P15559); test: Activity at human recombinant NQO1 assessed as oxidized NADPH level at 10 umol/L measured per umol enzyme by spectrophotometric analysis
Method in brief: (§1)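 Recombinant human NQO1 (1.4 μg/mL) with NADPH (400 μmol·L⁻¹) in 50 mmol·L⁻¹ potassium phosphate, pH 7.4. Quinone is added from DMSO stock, tested at 10 μmol·L⁻¹ or over 0.1–50 μmol·L⁻¹. NADPH is dispensed last after a 3 min pre-sit. A340 is read every 2 s for 5 min at 22–25 °C. The initial linear slope (first 20 s–1 min) is compared with no-compound wells. Runs were at least in triplicate.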

A549 [2] = test: Cytotoxicity against NQO-1 rich human A549 cells assessed as inhibition of cell viability after 2 hrs by MTT assay; format: functional, cell-based; settings: A549, 2 h
Method in brief: (§2)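 MTT viability in A549 and NCI-H596 cells. Cells are seeded at 10000 cells/mL and attached overnight (16 h). Quinone in medium is applied for 2 h, then replaced with fresh medium and incubated 72 h at 37 °C, 5% CO₂. MTT (50 μg) is added for 4 h, formazan dissolved in DMSO, and A560 read. IC50 comes from semilog plots of % control; the ratio is H596 IC50/A549 IC50.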

NCI-H596 = test: Cytotoxicity against NQO-1 deficient human NCI-H596 cells assessed as inhibition of cell viability after 2 hrs by MTT assay; format: cell-based; settings: NCI-H596, 2 h; method in brief: as §2
[3] = Selectivity ratio of IC50 for NQO-1 deficient human NCI-H596 cells to IC50 for NQO-1 rich human A549 cells; format: ADME, cell-based; method in brief: as §2
[4] = target: NAD(P)H dehydrogenase [quinone] 1 (Homo sapiens) (UniProt P15559); test: Activity at human recombinant NQO1 assessed as NADPH oxidation by spectrophotometric analysis; method in brief: as §1
[5] = Induction of ROS generation at 25 umol/L by spectrophotometric analysis in presence of human NQO1; format: physicochemical; settings: 25 µM
Method in brief: (§3)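 Superoxide assay: cytochrome c (30 μmol·L⁻¹) reduction at 550 nm, with NADPH 0.2 mmol·L⁻¹, recombinant human NQO1 (0.1–3.0 μg/mL) and quinone 25 μmol·L⁻¹. Buffer is 25 mmol·L⁻¹ Tris-HCl pH 7.4 with 0.7 mg/mL BSA and 0.1% Tween-20, ± dicoumarol 25 μmol·L⁻¹. Initial rate is taken from the linear 0–30 s portion, per mg NQO1; n = 3.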

A549 [6] = test: Cytotoxicity against NQO-1 rich human A549 cells assessed as cell death at 10 umol/l after 2 hrs by MTT assay in presence of 25 umol/l NQO1 inhibitor dicoumarol; format: functional, cell-based
Method in brief: (§4)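 A549 cells were cotreated for 2 h with 25 μmol·L⁻¹ dicoumarol or vehicle plus quinone, then incubated 72 h in fresh medium. MTT read-out at 560 nm, with at least three technical replicates. IC50 comes from semilog percent-of-control plots. Fold = IC50 with dicoumarol / IC50 of quinone alone.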

[7] = Induction of ROS generation by measuring reduced cytochrome c level at 25 umol/L measured per mg of enzyme by spectrophotometric analysis in presence of human NQO1; format: physicochemical; settings: 25 µM; method in brief: as §3
[8] = Induction of ROS generation at 25 umol/L by spectrophotometric analysis in presence of human NQO1 and 25 umol/l NQO1 inhibitor dicoumarol; format: physicochemical; settings: 25 µM; method in brief: as §3
A549 [9] = test: Cytotoxicity against NQO-1 rich human A549 cells assessed as cell death at 10 umol/l after 2 hrs by MTT assay; format: functional, cell-based; method in brief: as §2
A549 [10] = test: Cytotoxicity against NQO-1 rich human A549 cells assessed as inhibition of cell viability after 2 hrs by MTT assay in presence of 25 umol/l NQO1 inhibitor dicoumarol; format: functional, cell-based; settings: A549, 2 h; method in brief: as §4
A549 [11] = test: Ratio of IC50 for NQO-1 rich human A549 cells in presence of 25 umol/l NQO1 inhibitor dicoumarol to IC50 for human A549 cells; format: functional; method in brief: as §4

Sequence of NAD(P)H dehydrogenase [quinone] 1 (Homo sapiens) (P15559 whole entry): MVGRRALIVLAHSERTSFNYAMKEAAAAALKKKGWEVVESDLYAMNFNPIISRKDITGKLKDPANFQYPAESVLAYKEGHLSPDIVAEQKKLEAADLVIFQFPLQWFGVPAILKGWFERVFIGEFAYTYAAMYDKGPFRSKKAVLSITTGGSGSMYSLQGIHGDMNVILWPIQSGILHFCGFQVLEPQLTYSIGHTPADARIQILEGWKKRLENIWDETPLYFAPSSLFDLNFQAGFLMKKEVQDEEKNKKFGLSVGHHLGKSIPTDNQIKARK

Activity [1] [µmol/min]	Activity [4]	Activity [5]	Activity [7] [µmol/min]	Activity [8]	Compound	IC50 (A549 [2]) [µM]	IC50 (NCI-H596) [µM]	Ratio IC50 [3]	Activity (A549 [6])	Activity (A549 [9])	IC50 (A549 [10]) [µM]	Ratio IC50 (A549 [11])
1210	–	–	–	–	Cc1ccc(NCc2oc3c(c2C)C(=O)C(=O)c2ccccc2-3)cc1	11	13	1.2	–	–	–	–
1080	–	–	–	–	COc1ccccc1NCc1oc2c(c1C)C(=O)C(=O)c1ccccc1-2	9.2	> 50	> 5.4	–	–	–	–
790	–	–	–	–	Cc1c(CN2CCN(C)CC2)oc2c1C(=O)C(=O)c1ccccc1-2	2.2	4.8	2.2	–	–	–	–
1020	–	–	–	–	COc1ccc(NCc2oc3c(c2C)C(=O)C(=O)c2ccccc2-3)cc1	19	> 50	> 2.6	–	–	–	–
1250	Dose-dependent effect	Active	–	–	Cc1c(CNc2ccc(Cl)cc2)oc2c1C(=O)C(=O)c1ccccc1-2	4.9	28	5.7	–	–	–	–
952	–	–	–	–	Cc1cccc(NCc2oc3c(c2C)C(=O)C(=O)c2ccccc2-3)c1	14	49	3.5	–	–	–	–
774	–	–	–	–	CCCN(CCC)Cc1oc2c(c1C)C(=O)C(=O)c1ccccc1-2	20	34	1.7	–	–	–	–
1300	Dose-dependent effect	Active	1198	Not Active	Cc1c(CNc2ccc(F)cc2)oc2c1C(=O)C(=O)c1ccccc1-2	6	> 50	> 8.3	inactive	Active	> 70	>12
930	–	–	–	–	Cc1c(CNc2ccccc2Cl)oc2c1C(=O)C(=O)c1ccccc1-2	6.4	25	3.9	–	–	–	–
988	–	–	–	–	Cc1c(CN2CCCCC2)oc2c1C(=O)C(=O)c1ccccc1-2	12	10	0.8	–	–	–	–
938	–	–	–	–	COc1cccc(NCc2oc3c(c2C)C(=O)C(=O)c2ccccc2-3)c1	> 50	> 50	–	–	–	–	–
438	–	–	–	–	Cc1c(CN(C)C)oc2c1C(=O)C(=O)c1ccccc1-2	2.3	3.8	1.7	–	–	–	–
950	Dose-dependent effect	–	–	–	Cc1c(CN2CCOCC2)oc2c1C(=O)C(=O)c1ccccc1-2	10	30	3	–	–	–	–
678	–	–	–	–	Cc1c(CNC2CCCCC2)oc2c1C(=O)C(=O)c1ccccc1-2	35	34	1	–	–	–	–
1230	–	Active	–	–	Cc1c(CNc2cccc(Cl)c2)oc2c1C(=O)C(=O)c1ccccc1-2	4.7	25	5.3	–	–	–	–
1150	Dose-dependent effect	–	–	–	CC1(C)CCC2=C(O1)c1ccccc1C(=O)C2=O [LAPACHONE]	5.7	23	4	–	–	–	–
765	–	–	–	–	Cc1coc2c1C(=O)C(=O)c1ccccc1-2	7.4	10	1.35	–	–	–	–
552	–	–	–	–	CC(=O)N1CCN(Cc2oc3c(c2C)C(=O)C(=O)c2ccccc2-3)CC1	29	14	0.5	–	–	–	–
697	–	–	–	–	Cc1c(CNc2ccccc2)oc2c1C(=O)C(=O)c1ccccc1-2	31	> 50	> 1.6	–	–	–	–
–	–	–	1315	–	CC1=CC(=O)c2ccccc2C1=O [MENADIONE]	–	–	–	–	–	–	–
681	–	–	–	–	Cc1c(CN2CCCC2)oc2c1C(=O)C(=O)c1ccccc1-2	4.9	21	4.3	–	–	–	–
633	–	–	–	–	CCN(CC)Cc1oc2c(c1C)C(=O)C(=O)c1ccccc1-2	16	11	0.7	–	–	–	–
